Assays:
[1] = system: Mus musculus; experiment: Toxicity in human Calu3 cells xenografted BALB/cA mouse assessed as body weight loss at 100 mg/kg, po measured every other day for 21 days; format: organism-based, Calu-3; parameters: dose 100 mg/kg, route oral; details: in vivo, 504 h
Method in brief: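 Female BALB/cA nude mice, 6–7 weeks old, implanted s.c. on the mid-right flank with 2×10^6 Calu-3 cells in 0.2 ml PBS. At 60–150 mm³ tumour volume, mice randomised into six per treatment group (twelve vehicle controls). Oral dosing in 0.5% CMC aqueous solution with 0.1% Tween-80. Body weight recorded every other day for 21 d.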

[2] = molecular target: Epidermal growth factor receptor (Homo sapiens, UniProt P00533); details: A-431, 0.001 to 1 uM
[3] = Antitumor activity against human Calu3 cells xenografted in BALB/cA mouse assessed as tumor growth inhibition at 200 mg/kg, po; format: functional; details: Calu-3, read-out: TGI
Method in brief: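 Female BALB/cA nude mice, 6–7 weeks old, implanted s.c. on midright side with 2×10^6 Calu-3 cells in 0.2 ml PBS. Grouped at 60–150 mm³ tumour volume (6 per treated group, 12 vehicle). Oral dosing in 0.5% CMC with 0.1% Tween-80. Caliper volume = L×W²×0.5; inhibition = (1 − T/C)×100% on relative tumour volume; weight tracked for 21 d.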

[4] = system: BT-474; experiment: Induction of cell cycle arrest in human BT474 cells assessed as accumulation at S phase at 10 uM incubated for 12 hrs by propidium iodide staining based flow cytometry (reference value: 19%); format: functional

Chain of Epidermal growth factor receptor (P00533 whole entry): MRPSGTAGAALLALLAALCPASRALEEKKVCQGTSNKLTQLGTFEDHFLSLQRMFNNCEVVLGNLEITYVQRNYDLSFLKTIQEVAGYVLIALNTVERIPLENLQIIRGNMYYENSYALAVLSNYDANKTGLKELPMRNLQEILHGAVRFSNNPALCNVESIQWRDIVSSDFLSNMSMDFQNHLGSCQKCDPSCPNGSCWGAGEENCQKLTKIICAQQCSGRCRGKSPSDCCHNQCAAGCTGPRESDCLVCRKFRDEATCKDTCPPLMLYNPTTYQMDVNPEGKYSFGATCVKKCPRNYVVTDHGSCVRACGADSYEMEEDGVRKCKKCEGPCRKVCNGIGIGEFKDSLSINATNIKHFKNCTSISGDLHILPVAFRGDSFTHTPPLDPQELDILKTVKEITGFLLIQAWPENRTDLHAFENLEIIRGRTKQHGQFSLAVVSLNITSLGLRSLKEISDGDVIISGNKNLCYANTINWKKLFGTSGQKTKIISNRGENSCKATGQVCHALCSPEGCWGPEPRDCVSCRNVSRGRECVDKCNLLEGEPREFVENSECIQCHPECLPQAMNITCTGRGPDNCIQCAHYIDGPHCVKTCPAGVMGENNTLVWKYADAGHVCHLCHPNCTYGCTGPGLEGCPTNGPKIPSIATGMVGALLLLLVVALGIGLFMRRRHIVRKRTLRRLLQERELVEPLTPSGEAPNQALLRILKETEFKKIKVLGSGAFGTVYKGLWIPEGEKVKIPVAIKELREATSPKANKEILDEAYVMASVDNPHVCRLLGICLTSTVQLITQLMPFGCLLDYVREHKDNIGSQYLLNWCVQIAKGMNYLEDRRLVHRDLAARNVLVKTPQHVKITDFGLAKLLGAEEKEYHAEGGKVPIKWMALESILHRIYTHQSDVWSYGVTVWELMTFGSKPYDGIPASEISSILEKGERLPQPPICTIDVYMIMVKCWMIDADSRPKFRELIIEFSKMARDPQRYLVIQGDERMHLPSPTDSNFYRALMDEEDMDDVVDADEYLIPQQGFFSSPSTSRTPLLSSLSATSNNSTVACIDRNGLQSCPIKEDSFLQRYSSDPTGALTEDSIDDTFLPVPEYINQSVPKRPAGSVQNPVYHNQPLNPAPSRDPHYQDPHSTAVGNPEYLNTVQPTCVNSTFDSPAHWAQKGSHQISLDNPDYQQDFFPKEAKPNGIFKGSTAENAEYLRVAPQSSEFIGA

With CN(C)[C@H](CS(C)(=O)=O)c1ccc(-c2ccc3ncnc(Nc4ccc(OCc5cccc(F)c5)c(Cl)c4)c3c2)o1 the Activity [1] was “Non-toxic”, the inhibition [2] was “Dose-dependent effect” and the inhibition in vivo at 200 mg/kg [3] was 83%. It also gave an Activity [4] of 8%.
